Measurements: ChEMBL document CHEMBL2169805, “The discovery of CCR3/H1 dual antagonists with reduced hERG risk” (Bioorg Med Chem Lett, 2012)
In brackets after ≈: the same amount, converted by molar mass.

What was measured:
[1] = Oral bioavailability in Sprague-Dawley rat at 1 mg/kg administered using cyclodextrin-meglumine as vehicle; assay type: ADME, organism-based; details: in vivo
[2] = Oral bioavailability in Sprague-Dawley rat at 1 mg/kg administered using 0.1%tween-1%CMC as vehicle; assay type: ADME, organism-based; details: in vivo
[3] = Half life in Sprague-Dawley rat at 1 mg/kg, iv; assay type: ADME, organism-based; parameters: dose 1 mg/kg, route intravenous; details: in vivo
[4] = Clearance in Sprague-Dawley rat at 1 mg/kg, iv; assay type: ADME, organism-based; parameters: dose 1 mg/kg, route intravenous; details: in vivo
[5] = Oral bioavailability in dog at 1 mg/kg administered using 0.1%tween-1%CMC as vehicle; assay type: ADME, organism-based, Canis lupus familiaris; details: in vivo
[6] = Volume of distribution at steady state in Sprague-Dawley rat at 1 mg/kg, iv; assay type: ADME, organism-based; parameters: dose 1 mg/kg, route intravenous; details: in vivo, read-out: Vdss
Procedure, shortened: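 Male Sprague-Dawley rats given a single iv dose, nominal 1 mg/kg, […] in DMA:PEG400:H2O (2:2:1).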

[7] = Solubility of the compound at pH 7.4; assay type: physicochemical; details: buffer
[8] = target: T1, Voltage-gated inwardly rectifying potassium channel KCNH2 (Homo sapiens, UniProt Q12809); assay: Inhibition of human ERG expressed in CHO cells by IonworksHT assay; assay type: cell-based
[9] = target: T2, C-C chemokine receptor type 3 (Homo sapiens, UniProt P51677); assay: Binding affinity to human CCR3 receptor expressed in CHOK1 cells by radioligand displacement assay; assay type: cell-based, CHO-K1
T2 sequence (P51677 whole entry): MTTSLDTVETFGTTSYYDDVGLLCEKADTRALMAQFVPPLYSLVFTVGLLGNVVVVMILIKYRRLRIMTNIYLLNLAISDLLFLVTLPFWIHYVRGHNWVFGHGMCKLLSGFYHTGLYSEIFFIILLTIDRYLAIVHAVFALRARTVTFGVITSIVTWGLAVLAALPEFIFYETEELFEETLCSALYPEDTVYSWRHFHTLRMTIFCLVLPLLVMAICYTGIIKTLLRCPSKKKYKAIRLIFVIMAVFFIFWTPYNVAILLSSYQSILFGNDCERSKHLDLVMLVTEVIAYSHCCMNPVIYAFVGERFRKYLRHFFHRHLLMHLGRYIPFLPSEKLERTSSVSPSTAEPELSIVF

Histamine H1 receptor = Histamine H1 receptor (Homo sapiens, UniProt P35367); assay: Displacement of [3H]pyrilamine from human H1 receptor expressed in CHOK1 cells; assay type: cell-based, CHO-K1
[10] = target: T1, Voltage-gated inwardly rectifying potassium channel KCNH2
[11] = Oral bioavailability in rat; assay type: ADME, organism-based; details: in vivo
hERG (KCNH2) = hERG (KCNH2) (Homo sapiens, UniProt Q12809); assay: Inhibition of human ERG expressed in HEK293 cells at 10 uM by electrophysiological ion flux assay; assay type: cell-based; details: HEK293 cells expressing human ERG
Chain of hERG (KCNH2) (Q12809 whole entry): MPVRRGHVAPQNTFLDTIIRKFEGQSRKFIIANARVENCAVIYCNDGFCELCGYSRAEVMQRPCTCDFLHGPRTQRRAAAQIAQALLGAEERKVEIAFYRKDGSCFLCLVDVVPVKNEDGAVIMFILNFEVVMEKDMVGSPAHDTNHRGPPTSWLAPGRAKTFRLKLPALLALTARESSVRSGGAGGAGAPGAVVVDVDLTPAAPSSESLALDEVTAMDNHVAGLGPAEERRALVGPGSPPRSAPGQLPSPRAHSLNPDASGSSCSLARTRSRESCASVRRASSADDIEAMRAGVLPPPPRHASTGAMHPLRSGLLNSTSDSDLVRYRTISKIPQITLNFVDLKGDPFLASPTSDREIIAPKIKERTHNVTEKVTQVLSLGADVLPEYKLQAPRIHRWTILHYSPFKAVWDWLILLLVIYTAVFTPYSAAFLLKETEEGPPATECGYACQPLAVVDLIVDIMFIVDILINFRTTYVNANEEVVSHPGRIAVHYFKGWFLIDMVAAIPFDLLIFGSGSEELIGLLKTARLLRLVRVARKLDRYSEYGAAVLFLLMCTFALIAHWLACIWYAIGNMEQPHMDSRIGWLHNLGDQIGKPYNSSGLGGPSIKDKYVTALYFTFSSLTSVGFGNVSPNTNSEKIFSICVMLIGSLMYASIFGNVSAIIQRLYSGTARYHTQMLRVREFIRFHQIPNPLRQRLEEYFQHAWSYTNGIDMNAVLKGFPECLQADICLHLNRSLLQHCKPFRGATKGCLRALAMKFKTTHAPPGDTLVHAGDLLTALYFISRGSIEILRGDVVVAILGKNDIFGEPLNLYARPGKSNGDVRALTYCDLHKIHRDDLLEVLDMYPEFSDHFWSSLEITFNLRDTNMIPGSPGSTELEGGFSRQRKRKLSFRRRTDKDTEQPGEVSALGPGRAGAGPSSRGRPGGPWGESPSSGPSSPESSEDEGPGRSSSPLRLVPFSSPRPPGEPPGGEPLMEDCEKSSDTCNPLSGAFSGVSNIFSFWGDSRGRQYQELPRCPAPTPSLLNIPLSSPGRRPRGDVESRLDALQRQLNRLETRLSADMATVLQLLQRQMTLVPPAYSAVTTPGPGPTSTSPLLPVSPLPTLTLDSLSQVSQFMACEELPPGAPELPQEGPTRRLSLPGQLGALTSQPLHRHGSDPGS

T1 sequence (Q12809 whole entry): as above
Chain of Histamine H1 receptor (P35367 whole entry): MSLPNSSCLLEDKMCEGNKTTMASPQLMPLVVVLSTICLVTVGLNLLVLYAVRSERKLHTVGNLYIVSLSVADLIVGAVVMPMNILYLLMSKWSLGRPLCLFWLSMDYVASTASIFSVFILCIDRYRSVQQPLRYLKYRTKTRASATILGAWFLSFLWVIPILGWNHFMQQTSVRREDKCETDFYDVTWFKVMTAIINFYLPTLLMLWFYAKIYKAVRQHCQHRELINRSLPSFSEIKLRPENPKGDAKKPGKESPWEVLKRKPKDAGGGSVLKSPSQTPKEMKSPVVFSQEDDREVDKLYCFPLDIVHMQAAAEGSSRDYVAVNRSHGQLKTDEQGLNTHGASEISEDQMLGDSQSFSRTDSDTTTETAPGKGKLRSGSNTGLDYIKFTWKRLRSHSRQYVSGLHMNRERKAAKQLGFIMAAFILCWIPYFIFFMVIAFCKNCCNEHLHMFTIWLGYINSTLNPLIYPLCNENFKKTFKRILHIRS

SMILES | Ki [9] [nM] | Ki (Histamine H1 receptor) [nM] | also measured
Cc1ccc(S(=O)(=O)NC(=O)N2CCC(N3CCC(Oc4ccc(Cl)c(Cl)c4)CC3)CC2)cc1 | – | – | bioavailability [1]: 44%; bioavailability [2]: 18%; half-life [3]: 2.7 h; clearance [4]: 20 mL/min/kg; bioavailability [5]: 19%; Vd [6]: 2.7 L/kg
Cc1ccc(S(=O)(=O)[N-]C(=O)N2CCC(N3CCC(Oc4ccc(Cl)c(Cl)c4)CC3)CC2)cc1.[Na+] | – | – | solubility [7]: 0.26 µM; bioavailability [2]: 15%; bioavailability [5]: 97%
Cc1ccc(S(=O)(=O)N(C)C(=O)N2CCC(N3CCC(Oc4ccc(Cl)c(Cl)c4)CC3)CC2)cc1 | 100 | 2.51 | IC50 [8]: 316 nM
Cc1c(Cl)ccc(OC2CCN(C3CCN(S(=O)(=O)NC(=O)c4ccccc4)CC3)CC2)c1Cl | 12.6 | 25.1 | bioavailability [2]: 18%; half-life [3]: 1.6 h; clearance [4]: 17 mL/min/kg; Vd [6]: 0.9 L/kg; IC50 [10]: 3980 nM
COc1ccc(C(=O)NCCN2CCN(Cc3ccc(Cl)c(Cl)c3)CC2)cc1Cl | 5010 | – | –
O=C(c1c[nH]c(=O)c2ccccc12)N1CCC(N2CCC(Oc3ccc(Cl)c(Cl)c3)CC2)CC1 | 10 | 25.1 | half-life [3]: 4.2 h; bioavailability [11]: 50%
O=C(O)CCCS(=O)(=O)c1cccc(C(=O)N2CCC(N3CCC(Oc4ccc(Cl)c(Cl)c4)CC3)CC2)c1 | 79.4 | 79.4 | –
O=C(O)CCNc1ccccc1C(=O)N1CCC(N2CCC(Oc3ccc(Cl)c(Cl)c3)CC2)CC1 | 501 | 15.8 | –
O=C(O)CCCCn1nnc(-c2ccc(C(=O)N3CCC(N4CCC(Oc5ccc(Cl)c(Cl)c5)CC4)CC3)cc2)n1 | 398 | 39.8 | –
Cc1ccc(C(=O)N2CCC(N3CC[C@H](Oc4ccc(Cl)c(C)c4Cl)C[C@@H]3C(=O)O)CC2)cc1 | 631 | > 6310 | –
Cc1ccc(C(=O)N2CCC(N3CC[C@@H](Oc4ccc(Cl)c(C)c4Cl)C[C@H]3C(=O)O)CC2)cc1 | 2510 | > 5010 | –
CS(=O)(=O)c1cccc(C(=O)N2CC[C@@H](N3CCC(Oc4ccc(Cl)c(Cl)c4)CC3)[C@H](C(=O)O)C2)c1 | 398 | 200 | –
O=C(NS(=O)(=O)c1ccccc1)N1CCC(N2CCC(Oc3ccc(Cl)c(Cl)c3)CC2)CC1 | 15.8 | 31.6 | IC50 [10]: 10000 nM
CN(C)c1ccc(S(=O)(=O)NC(=O)N2CCC(N3CCC(Oc4ccc(Cl)c(Cl)c4)CC3)CC2)cc1 | 50.1 | 20 | –
Cc1ccccc1S(=O)(=O)NC(=O)N1CCC(N2CCC(Oc3ccc(Cl)c(Cl)c3)CC2)CC1 | 20 | 50.1 | bioavailability [2]: 8%; Vd [6]: 2.7 L/kg; IC50 [10]: > 10000 nM
O=C(NS(=O)(=O)c1ccccc1Cl)N1CCC(N2CCC(Oc3ccc(Cl)c(Cl)c3)CC2)CC1 | 5.01 | 50.1 | –
COc1ccccc1S(=O)(=O)NC(=O)N1CCC(N2CCC(Oc3ccc(Cl)c(Cl)c3)CC2)CC1 | 25.1 | 20 | –
CN(C)c1ccccc1S(=O)(=O)NC(=O)N1CCC(N2CCC(Oc3ccc(Cl)c(Cl)c3)CC2)CC1 | 31.6 | 25.1 | –
O=C(NS(=O)(=O)c1cccc(Cl)c1)N1CCC(N2CCC(Oc3ccc(Cl)c(Cl)c3)CC2)CC1 | 6.31 | 7.94 | –
Cc1ccc(S(=O)(=O)NC(=O)N2CCC(N3CCC(Oc4ccc(Cl)cc4Cl)CC3)CC2)cc1 | 25.1 | 15.8 | –
Cc1ccc(S(=O)(=O)NC(=O)N2CCC(N3CCC(Oc4ccc(Cl)cc4C)CC3)CC2)cc1 | 7.94 | 25.1 | bioavailability [2]: 6%; half-life [3]: 0.9 h; clearance [4]: 27 mL/min/kg; Vd [6]: 1.4 L/kg; IC50 [10]: > 10000 nM
Cc1ccc(S(=O)(=O)NC(=O)N2CCC(N3CCC(Oc4ccc(Cl)cc4)CC3)CC2)cc1 | 126 | 126 | –
Cc1ccc(S(=O)(=O)NC(=O)N2CCC(N3CCC(Oc4ccc(F)c(F)c4)CC3)CC2)cc1 | 631 | 1000 | –

More lines, main results first:

Ki [9] [nM] | Ki (Histamine H1 receptor) [nM] | SMILES | also measured
3.16 | – | Cc1c(Cl)ccc(OC2CCN(C3CCN(C(=O)NS(=O)(=O)c4ccc(N(C)C)cc4)CC3)CC2)c1Cl | bioavailability [2]: 82%; IC50 [8]: > 20000 nM; Vd [6]: 2.3 L/kg
79.4 | 100 | O=C(NS(=O)(=O)N1CCC(N2CCC(Oc3ccc(Cl)c(Cl)c3)CC2)CC1)c1ccccc1 | bioavailability [2]: 100%; Vd [6]: 0.5 L/kg
100 | – | COc1cccc(C(=O)NCCN2CCC(Oc3ccc(Cl)c(Cl)c3)CC2)c1 | half-life [3]: 1.8 h
50.1 | 7.94 | CS(=O)(=O)c1cccc(C(=O)N2CCC(N3CCC(Oc4ccc(Cl)c(Cl)c4)CC3)CC2)c1 | solubility [7]: 0.017 µM (≈ 8.7 ng/mL); half-life [3]: 6.9 h; bioavailability [11]: 50%
5.01 | 25.1 | Cc1c(Cl)ccc(OC2CCN(C3CCN(C(=O)c4cccc(S(C)(=O)=O)c4)CC3)CC2)c1Cl | –
251 | 100 | O=C(O)COc1cccc(C(=O)N2CCC(N3CCC(Oc4ccc(Cl)c(Cl)c4)CC3)CC2)c1 | inhibition at 10 µM (hERG (KCNH2)): 15%
251 | 25.1 | O=C(O)c1ccccc1C(=O)N1CCC(N2CCC(Oc3ccc(Cl)c(Cl)c3)CC2)CC1 | –
200 | 126 | O=C(O)c1cccc(C(=O)N2CCC(N3CCC(Oc4ccc(Cl)c(Cl)c4)CC3)CC2)c1 | IC50 [10]: > 10000 nM
316 | 15.8 | O=C(c1ccc(-c2nc(=O)o[nH]2)cc1)N1CCC(N2CCC(Oc3ccc(Cl)c(Cl)c3)CC2)CC1 | –
200 | 31.6 | O=C(c1ccc(-c2nn[nH]n2)cc1)N1CCC(N2CCC(Oc3ccc(Cl)c(Cl)c3)CC2)CC1 | –
31.6 | 50.1 | O=C(NS(=O)(=O)c1ccc(F)cc1)N1CCC(N2CCC(Oc3ccc(Cl)c(Cl)c3)CC2)CC1 | –
7.94 | 20 | O=C(NS(=O)(=O)c1ccc(Cl)cc1)N1CCC(N2CCC(Oc3ccc(Cl)c(Cl)c3)CC2)CC1 | –
39.8 | 20 | COc1ccc(S(=O)(=O)NC(=O)N2CCC(N3CCC(Oc4ccc(Cl)c(Cl)c4)CC3)CC2)cc1 | bioavailability [2]: 4%
126 | 31.6 | Cc1cccc(S(=O)(=O)NC(=O)N2CCC(N3CCC(Oc4ccc(Cl)c(Cl)c4)CC3)CC2)c1 | –
100 | 20 | N#Cc1cccc(S(=O)(=O)NC(=O)N2CCC(N3CCC(Oc4ccc(Cl)c(Cl)c4)CC3)CC2)c1 | –
31.6 | 39.8 | O=C(NS(=O)(=O)c1cccc(C(F)(F)F)c1)N1CCC(N2CCC(Oc3ccc(Cl)c(Cl)c3)CC2)CC1 | –
0.631 | 20 | Cc1ccc(S(=O)(=O)NC(=O)N2CCC(N3CCC(Oc4ccc(Cl)c(C)c4Cl)CC3)CC2)cc1 | –
158 | 50.1 | O=C(NS(=O)(=O)Cc1ccccc1)N1CCC(N2CCC(Oc3ccc(Cl)c(Cl)c3)CC2)CC1 | –
